Article PMC5835461 (Journal of Diabetes Investigation, 2017)

What was measured:
[1] = tested on: Japanese patients with type 1 diabetes; assay: Safety assessments; format: in vivo, human; conditions: Japanese T1D patients; 0.2 U/kg single s.c. dose
Outline: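 Monitored through screening, two single 0.2 U/kg subcutaneous dosing visits and follow-up 7–21 days after second dose. Covered adverse events, injection site reactions, hypoglycemia, safety laboratory parameters, vital signs, physical examination and ECG. Hypoglycemia counted as confirmed if severe (third-party assistance) or plasma glucose <3.1 mmol/L. Summary statistics covered all patients receiving at least one dose.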

[2] = Pharmacokinetics: free serum IAsp concentration; format: in vivo, human (Japanese patients with type 1 diabetes); conditions: Japanese T1D patients; 0.2 U/kg single s.c. dose; least squares mean
Outline: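 Randomized, double-blind crossover with 3–12 days between dosing visits. After an overnight fast, patients received 0.2 U/kg subcutaneously into the lower abdominal wall. A euglycemic clamp held BG at 5.5 mmol/L, with sampling from 10 min pre-dose to 12 h post-dose. Free serum IAsp (PEG-precipitated) was measured by validated ELISA (LLOQ 10 pmol/L). Times were taken from raw individual profiles and analysed by linear mixed model.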

insulin aspart [IAsp]
Confirmed hypoglycemic episodes or injection site reactions [1]: No confirmed hypoglycemic episodes or injection site reactions
Serious adverse events [1]: no serious adverse events
Tolerability [1]: well tolerated
t Early 50% Cmax [2]: 29.3 min
t max [2]: 1.14 h
